Data as given in ChEMBL document CHEMBL1143177, “Antitumor effects of curcumin and structurally beta-diketone modified analogs on multidrug resistant cancer cells” (Bioorg Med Chem Lett, 2008).

What was measured:
[1] = tested on: MCF7; experiment: Growth inhibition of human MCF7 cells after 72 hrs by MTS assay; conditions: MCF7, 72 h
[2] = Growth inhibition of human HA22T/VGH cells after 72 hrs by MTS assay
[3] = tested on: MCF7R; experiment: Growth inhibition of human multidrug-resistant MCF7R cells after 72 hrs by MTS assay
[4] = target: Transcription factor p65 (Homo sapiens) (UniProt Q04206); experiment: Reduction in DNA binding activity of NF-kappaB p65 subunit in human HA22T/VGH cells after 4 hrs relative to control; type: cell-based; conditions: concentration not given here
Transcription factor p65 (Homo sapiens), sequence (Q04206 whole entry): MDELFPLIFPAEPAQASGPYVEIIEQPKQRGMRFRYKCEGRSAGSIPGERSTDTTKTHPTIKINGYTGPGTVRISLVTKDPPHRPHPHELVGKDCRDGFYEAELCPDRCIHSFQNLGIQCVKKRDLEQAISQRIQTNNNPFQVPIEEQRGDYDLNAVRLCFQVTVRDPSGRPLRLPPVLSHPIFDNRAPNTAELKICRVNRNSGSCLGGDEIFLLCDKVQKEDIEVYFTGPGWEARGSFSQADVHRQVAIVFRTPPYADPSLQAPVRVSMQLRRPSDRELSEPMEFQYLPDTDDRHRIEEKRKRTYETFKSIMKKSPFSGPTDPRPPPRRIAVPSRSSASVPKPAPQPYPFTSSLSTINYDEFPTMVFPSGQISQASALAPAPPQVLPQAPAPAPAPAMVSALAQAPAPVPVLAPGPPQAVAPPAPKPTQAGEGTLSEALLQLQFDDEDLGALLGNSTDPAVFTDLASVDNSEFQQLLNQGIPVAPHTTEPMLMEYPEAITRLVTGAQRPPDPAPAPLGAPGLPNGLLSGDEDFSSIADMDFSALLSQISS
How it was run: (§1)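 HA22T/VGH cells, which have constitutively active NF-κB, were exposed to compounds at 20 µM for 1.5 or 4 h. DNA-binding activity of the NF-κB p65 subunit was measured and expressed as percent of untreated control.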

[5] = target: Transcription factor p65 (Homo sapiens) (UniProt Q04206); experiment: Reduction in DNA binding activity of NF-kappaB p65 subunit in human HA22T/VGH cells after 1.5 hrs relative to control; type: cell-based; conditions: concentration not given here
How it was run: as §1

| IC50 [1] [µM] | IC50 [3] [µM] | inhibition [4] [%] | inhibition [5] [%] | SMILES | IC70 [1] [µM] | IC50 [2] [µM] | IC70 [2] [µM] | IC70 [3] [µM] |
| --- | --- | --- | --- | --- | --- | --- | --- | --- |
| 49.9 | 54.7 |  |  | COc1cc(/C=C/C(=O)/C=C(N)/C=C/c2ccc(O)c(OC)c2)ccc1O | 68.1 | 33 | 41.1 | 81.8 |
| 70.3 | 49.8 |  |  | COc1cc(/C=C/C(=O)/C=C(/C=C/c2ccc(O)c(OC)c2)NC(C)C)ccc1O | 93.5 | 26.3 | 29.8 | 79.5 |
| 36.3 | 39 |  |  | CO/N=C(\C=C\c1ccc(O)c(OC)c1)CC(/C=C/c1ccc(O)c(OC)c1)=N/OC | 43.4 | 32.9 | 40.4 | 52.8 |
| 13.1 | 12 |  |  | COc1cc(/C=C/c2cc(/C=C/c3ccc(O)c(OC)c3)on2)ccc1O | 23.2 | 12.8 | 18.3 | 24.7 |
| 93 | 67.6 |  |  | CCNC(=C\C(=O)/C=C/c1ccc(O)c(OC)c1)/C=C/c1ccc(O)c(OC)c1 | > 100 | 26.1 | 64.4 | 88.8 |
| > 100 | > 100 |  |  | COc1cc(/C=C/C(=O)/C=C(/C=C/c2ccc(O)c(OC)c2)NCc2ccccc2)ccc1O | > 100 | > 100 | > 100 | > 100 |
| 7.1 | 9.3 | 64.3 | 33.7 | COc1cc(/C=C/C(CC(/C=C/c2ccc(O)c(OC)c2)=N/OCc2ccccc2)=N\OCc2ccccc2)ccc1O | 9.2 | 5.9 | 8.4 | 12.9 |
| > 100 | > 100 |  |  | COc1cc(/C=C/C(=O)/C=C(/C=C/c2ccc(O)c(OC)c2)NC(C)c2ccccc2)ccc1O (stereo unspecified) | > 100 | > 100 | > 100 | > 100 |
| 29.3 | 26.2 |  |  | COc1cc(/C=C/C(=O)CC(=O)/C=C/c2ccc(O)c(OC)c2)ccc1O [CURCUMIN] | 51.7 | 17.4 | 24.6 | 46.2 |
